For three molecules, IC50, ILS and KE results are on record in ChEMBL document CHEMBL1126902, “Synthesis, chemical reactivity, and antitumor evaluation of congeners of carmethizole hydrochloride, an experimental "acylated vinylogous carbinolamine" tumor inhibitor” (J Med Chem, 1993).

One experiment has as its system A549. In words: Concentration required to inhibit tumor growth in A549, human lung carcinoma (NSCLC) cell line. It counts as functional, cell-based. In a few lines:
(§1)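 Cells grown in RPMI 1640 with 5% fetal calf serum, 5% NuSerum IV and 20 mM HEPES, seeded and allowed to adhere overnight. Compound dissolved in RPMI-1640 plus HEPES and tested over a 5 log range (10 concentrations) for 72 h. Read-out by sulforhodamine B assay. Median-effect dose derived by nonlinear regression of the concentration-effect curve.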

The next experiment relates to HT-29. In words: Concentration required to inhibit tumor growth in HT29, human colon adenocarcinoma cell line. It counts as functional, cell-based. Conditions: Homo sapiens, HT-29. In a few lines:
as §1

Experiment [1] in a line: Concentration required to inhibit tumor growth in […], human breast adenocarcinoma cell line. The experiment is classed as functional. In a few lines: as §1
Experiment [2] is described as follows: Concentration required to inhibit tumor growth in PSN-1, human pancreatic carcinoma cell line. The experiment is classed as functional. In a few lines: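 PSN-1 pancreatic carcinoma cells exposed to compound dissolved in RPMI-1640 plus HEPES at its maximum soluble concentration for 72 h. Read-out by sulforhodamine B colorimetric assay.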
In another experiment the test system is L1210 (Mus musculus). As to the kind of experiment: Concentration required to inhibit tumor growth in L1210, murine lymphocytic leukemia cell line.
Experiment [3] in a line: Percent increase in life span of dying mice tested in vivo at 47 mg/kg against ip implanted LOX amelanotic melanoma in mice (60-day survivors). The experiment is classed as functional. As to conditions: Mus musculus, 1440 h, route intraperitoneal. In a few lines:
(§2)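 Female CD2F1 mice implanted ip with ascitic fluid carrying ca. 1.7×10^6 LOX amelanotic melanoma cells. Drug given ip on days 1, 5 and 9, starting 24 h after implant, dosed by exact body weight; solutions or suspensions made fresh daily. %ILS is from the median day of death of dying mice versus controls, excluding 60-day survivors.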

Experiment [4] in a line: Percent increase in life span of dying mice tested in vivo at 94 mg/kg against ip implanted LOX amelanotic melanoma in mice (60-day survivors). Conditions: Mus musculus, 1440 h, route intraperitoneal. It counts as functional. In a few lines: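 Nude CD2F1 female mice were implanted ip with ascitic fluid containing ca. 1.7×10^6 LOX amelanotic melanoma cells. Drug was given ip on days 1, 5 and 9, starting 24 h after implantation, and dosed by exact body weight. Solutions or suspensions were made fresh daily in saline plus Tween 80. %ILS was calculated from the median day of death of dying mice versus controls, excluding 60-day survivors.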

Experiment [5] in a line: Change in tumor cell population in ip implanted LOX amelanotic melanoma in mice after administration of compound at 94 mg/kg. The experiment is classed as functional, Mus musculus. As to conditions: route intraperitoneal. In a few lines: (§3)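 Female CD2F1 mice were implanted ip with ascitic fluid holding ca. 1.7×10^6 LOX cells. Dosing was ip on days 1, 5 and 9, starting 24 h after implantation, by exact body weight, as a solution or suspension in saline plus Tween 80, freshly prepared daily. KE is the net log change in viable tumor cells from start to end of treatment. Bracketed KE assumes Poisson survival, with 60-day survivors tumor-free.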

Experiment [6] is described as follows: Change in tumor cell population in ip implanted LOX amelanotic melanoma in mice after administration of compound at 188 mg/kg. It counts as functional, Mus musculus. As to conditions: route intraperitoneal. In a few lines:
as §3

Experiment [7] can be described thus: Change in tumor cell population in ip implanted LOX amelanotic melanoma in mice after administration of compound at 23.5 mg/kg. It counts as functional, Mus musculus. Conditions: route intraperitoneal. In a few lines: as §3
The nature of experiment [8]: Change in tumor cell population in ip implanted LOX amelanotic melanoma in mice after administration of compound at 47 mg/kg. The experiment is classed as functional, Mus musculus. As to conditions: route intraperitoneal. In a few lines:
as §3

Experiment [9] can be described thus: Percent increase in life span of dying mice tested in vivo at 23.5 mg/kg against ip implanted LOX amelanotic melanoma in mice (60-day survivors). Conditions: Mus musculus, 1440 h, route intraperitoneal. The experiment is classed as functional. In a few lines:
as §2

Experiment [10] can be described thus: Percent increase in life span of dying mice tested in vivo at 188 mg/kg against ip implanted LOX amelanotic melanoma in mice (60-day survivors). It counts as functional. As to conditions: Mus musculus, 1440 h, route intraperitoneal. In a few lines: as §2
The subject of experiment [11] is P388. In words: Change in tumor cell population in ip implanted P388 Leukemia in mice after administration of compound at 23.5 mg/kg. It counts as functional, Mus musculus. Conditions: route intraperitoneal. In a few lines: (§4)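 Female Portage-CD2F1 mice were inoculated ip with ascitic fluid holding ca. 5.2×10^6 P388 cells. Dosing was ip on days 1-5, starting 24 h after inoculation, by average body weight, as a solution or suspension in saline plus Tween 80. KE is the net log change in viable tumor cell population from start to end of the treatment period.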

Experiment [12] deals with P388. In words: Change in tumor cell population in ip implanted P388 Leukemia in mice after administration of compound at 47 mg/kg. It counts as functional, Mus musculus. As to conditions: route intraperitoneal. In a few lines:
(§5)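 P388 leukemia: ascitic fluid with ca. 5.2×10^6 cells inoculated ip into Portage-CD₂F₁ female mice. Drug given ip on days 1-5, starting 24 h after inoculation, dosed by average body weight. Vehicle was saline plus Tween 80, as a solution or suspension. KE = net log change in viable tumor cells from start to end of treatment.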

Experiment [13] relates to P388. In words: Change in tumor cell population in ip implanted P388 Leukemia in mice after administration of compound at 94 mg/kg. As to conditions: route intraperitoneal. It counts as functional, Mus musculus. In a few lines: as §5
For experiment [14], the system named is P388. As to the kind of experiment: Percent increase in life span of dying mice tested in vivo at 23.5 mg/kg against ip implanted P388 Leukemia in mice. It counts as functional. As to conditions: Mus musculus, route intraperitoneal. In a few lines:
(§6)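 Portage-CD2F1 female mice inoculated ip with ascitic fluid carrying ca. 5.2×10^6 P388 leukemia cells. Drug given ip daily on days 1-5, starting 24 h after inoculation, dosed by average body weight. %ILS is from the median day of death of dying mice versus controls.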

In experiment [15] the test system is P388. In words: Percent increase in life span of dying mice tested in vivo at 47 mg/kg against ip implanted P388 Leukemia in mice. The experiment is classed as functional. Conditions: Mus musculus, route intraperitoneal. In a few lines: as §6
Experiment [16] deals with P388. In words: Percent increase in life span of dying mice tested in vivo at 94 mg/kg against ip implanted P388 Leukemia in mice. The experiment is classed as functional. As to conditions: Mus musculus, route intraperitoneal. In a few lines:
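Portage-CD2F1 female mice were inoculated ip with ascitic fluid containing ca. 5.2×10^6 P388 leukemia cells. Drug was given ip daily on days 1-5, starting 24 h after inoculation, and dosed by average body weight. %ILS was calculated from the median day of death of dying mice versus controls.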

Experiment [17] relates to P388. As to the kind of experiment: Change in tumor cell population in ip implanted P388 Leukemia in mice after administration of compound at 11.8 mg/kg. It counts as functional, Mus musculus. As to conditions: route intraperitoneal. In a few lines:
as §4

Experiment [18] has as its system P388. As to the kind of experiment: Percent increase in life span of dying mice tested in vivo at 11.8 mg/kg against ip implanted P388 Leukemia in mice. The experiment is classed as functional. As to conditions: Mus musculus, route intraperitoneal. In a few lines:
as §6

What is called IC50 is the midpoint of a concentration-inhibition curve. Read a high IC50 as weaker potency. Broadly, the ILS is how much longer treated animals lived than controls.

Regarding `CNC(=O)OCc1nc2n(c1COC(=O)NC)CCCS2`, the IC50 was > 1000 µM with A549; > 1000 µM in the experiment with HT-29; > 1000 µM in experiment [1]; > 650 µM in experiment [2]; > 100 µM with L1210 (Mus musculus).

`CNC(=O)OCc1nc(SC(C)C)n(C)c1COC(=O)NC`: the values for the ILS at 47 mg/kg (in experiment [3]; in the experiment with P388 [15]) were 24% and 27%, respectively. Moreover, the values for the ILS at 94 mg/kg (in experiment [4]; in the experiment on P388 [16]) were 28% and 59%, respectively. In addition, the KE is 0.6 in experiment [5]; -0.2 in experiment [6]; 1.3 in [7]; 0.7 in experiment [8]; 1 in the experiment with P388 [11]; 0.9 in the experiment with P388 [12]. Moreover, the KE is on record as -1.5 in the experiment on P388 [13] and 0.6 in the experiment on P388 [17]. Also, the ILS at 23.5 mg/kg in [9] stood at 13%; in the experiment on P388 [14], 25%. The molecule further returned an ILS at 188 mg/kg in experiment [10] of 45%. For the same molecule, the ILS at 11.8 mg/kg with P388 [18] worked out at 31%.

On to `CNC(=O)OCc1nc2n(c1COC(=O)NC)CCS2`, for which the IC50 in the experiment with A549 came to 190 µM; in the experiment on HT-29 it was 108 µM; in experiment [1] it was 147 µM; in [2], 118 µM; with L1210 (Mus musculus) it was 11 µM.
